Measurements reported in ChEMBL document CHEMBL4007452, “Discovery of an Orally Selective Inhibitor of Signal Transducer and Activator of Transcription 3 Using Advanced Multiple Ligand Simultaneous Docking” (J Med Chem, 2017).
Calls of active or inactive are those of the source. The calls are words filed in the database; no cut-off is given here.

Experiments:
MDA-MB-231 = assay: Induction of SHP-1 expression in human MDA-MB-231 cells at 2.5 to 10 uM after 12 hrs by immunoblot analysis; assay type: functional, cell-based
Procedure, shortened: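 MDA-MB-231 cells at 60–80% confluence were treated 12 h with 10% FBS at 2.5-10 µM or 2.5-5 µM, against a DMSO control. Whole-cell lysates were immunoblotted, with bands quantified as percent of control.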

[1] = biological target: Epidermal growth factor receptor (Homo sapiens) (UniProt P00533); assay: Inhibition of EGFR in human UW426 cells assessed as reduction in p-ERK1/2 (T202/Y204) level at 1 to 2.5 uM after 24 hrs by immunoblot analysis; assay type: cell-based
Procedure, shortened: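 UW426 cells at 60–80% confluence were treated 24 h at 1-2.5 µM with 10% FBS, against a DMSO control, then immunoblotted.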

[2] = biological target: T1, Signal transducer and activator of transcription 3 (Homo sapiens, UniProt P40763); conditions: 2.5 to 5 uM
Mus musculus = assay: Toxicity in BALB/c nude mouse xenografted with human MDA-MB-231 cells assessed as spleen damage at 2.5 to 10 mg/kg, po qd administered for 32 days by H&E staining based light microscopy; assay type: organism-based; conditions: in vivo, 768 h
Procedure, shortened: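 6-week-old female athymic SPF BALB/c nude mice received 5 x 10^6 MDA-MB-231 cells s.c. in the flank. Oral treatment began once tumors reached about 100 mm3, with 8 mice per group and a saline vehicle control. […] Treatment lasted 32 days. Heart, liver, spleen, lung and kidney were fixed 48 h in 10% neutral-buffered formaldehyde, paraffin-embedded, cut at 5 µm, H&E-stained and examined by light microscopy.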

[3] = Tmax in Sprague-Dawley rat plasma at 10 mg/kg, po measured after 24 hrs by UPLC analysis; assay type: ADME, organism-based
Procedure, shortened: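 Rats dosed i.v. or p.o. Plasma concentrations followed from 2 min to 24 h after dosing. The bioanalytical method was validated to FDA guidelines for selectivity, linearity, LLOQ, accuracy, precision, recovery, matrix effect and stability.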

[4] = AUC (0 to t) in Sprague-Dawley rat plasma at 1 mg/kg, iv measured after 24 hrs by UPLC analysis; assay type: ADME, organism-based; parameters: dose 1 mg/kg, time < 24 hr, route intravenous
Procedure, shortened: (§1)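 Rat plasma sampled from 2 min to 24 h after a single i.v. (1 mg/kg) or p.o. (10 mg/kg) dose. Parameters were derived from the concentration-time profiles. The bioanalytical method was validated to FDA guidelines for selectivity, linearity, LLOQ, accuracy, precision, recovery, matrix effect and stability.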

[5] = biological target: T2, Signal transducer and activator of transcription 1-alpha/beta (Homo sapiens) (UniProt P42224); assay: Binding affinity to STAT1 (unknown origin) after 30 mins by fluorescence polarization assay
T2 sequence (whole entry): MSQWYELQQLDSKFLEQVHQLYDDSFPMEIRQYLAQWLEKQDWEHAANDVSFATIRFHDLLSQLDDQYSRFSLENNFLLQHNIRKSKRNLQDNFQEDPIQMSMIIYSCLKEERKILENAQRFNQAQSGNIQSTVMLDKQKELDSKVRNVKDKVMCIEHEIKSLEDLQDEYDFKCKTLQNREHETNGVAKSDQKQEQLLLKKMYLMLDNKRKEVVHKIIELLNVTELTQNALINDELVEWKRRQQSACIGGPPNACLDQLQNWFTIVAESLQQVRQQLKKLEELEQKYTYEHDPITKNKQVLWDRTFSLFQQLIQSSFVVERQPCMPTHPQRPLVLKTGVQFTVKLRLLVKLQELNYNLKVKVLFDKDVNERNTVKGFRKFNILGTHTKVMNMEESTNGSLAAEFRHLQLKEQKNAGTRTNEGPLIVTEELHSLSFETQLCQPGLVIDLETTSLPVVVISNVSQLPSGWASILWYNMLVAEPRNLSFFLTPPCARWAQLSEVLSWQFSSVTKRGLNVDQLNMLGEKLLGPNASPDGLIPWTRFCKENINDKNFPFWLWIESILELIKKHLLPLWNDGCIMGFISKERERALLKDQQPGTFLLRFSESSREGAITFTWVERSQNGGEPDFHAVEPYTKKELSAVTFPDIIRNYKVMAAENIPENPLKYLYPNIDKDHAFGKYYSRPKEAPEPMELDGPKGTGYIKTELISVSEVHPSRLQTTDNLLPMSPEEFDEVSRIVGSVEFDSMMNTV
Procedure, shortened: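 A competitive fluorescence polarization assay measured displacement of fluorescent phosphopeptide from the SH2 domain of purchased STAT1 or STAT5 protein, using the corresponding peptides.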

[6] = MRT (0 to infinity) in Sprague-Dawley rat plasma at 10 mg/kg, po measured after 24 hrs by UPLC analysis; assay type: ADME, organism-based; procedure, shortened: as §1
[7] = biological target: T1, Signal transducer and activator of transcription 3; assay: Displacement of 5-FAM-SpYLPQTV from STAT3 (unknown origin) at pY705 site after 30 mins by fluorescence polarization assay

T1 sequence (P40763 whole entry): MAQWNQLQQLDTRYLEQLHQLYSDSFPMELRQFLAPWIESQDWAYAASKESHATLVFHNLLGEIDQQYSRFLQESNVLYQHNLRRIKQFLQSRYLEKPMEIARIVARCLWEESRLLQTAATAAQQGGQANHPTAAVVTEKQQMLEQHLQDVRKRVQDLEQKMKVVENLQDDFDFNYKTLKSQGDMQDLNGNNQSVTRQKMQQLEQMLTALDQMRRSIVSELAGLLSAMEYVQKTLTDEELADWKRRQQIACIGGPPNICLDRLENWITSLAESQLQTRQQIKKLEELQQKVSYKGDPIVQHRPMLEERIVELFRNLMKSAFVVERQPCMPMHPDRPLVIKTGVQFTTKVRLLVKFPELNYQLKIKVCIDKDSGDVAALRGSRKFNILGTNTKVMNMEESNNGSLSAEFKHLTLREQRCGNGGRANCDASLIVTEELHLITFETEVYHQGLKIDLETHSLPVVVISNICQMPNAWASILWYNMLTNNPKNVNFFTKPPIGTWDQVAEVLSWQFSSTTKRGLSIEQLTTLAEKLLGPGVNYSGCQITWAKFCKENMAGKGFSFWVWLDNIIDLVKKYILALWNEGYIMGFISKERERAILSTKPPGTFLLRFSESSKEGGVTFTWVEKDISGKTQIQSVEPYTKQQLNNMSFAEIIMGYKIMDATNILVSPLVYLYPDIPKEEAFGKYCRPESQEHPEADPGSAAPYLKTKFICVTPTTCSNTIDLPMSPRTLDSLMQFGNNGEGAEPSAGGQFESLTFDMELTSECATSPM
Epidermal growth factor receptor (Homo sapiens), sequence (P00533 whole entry): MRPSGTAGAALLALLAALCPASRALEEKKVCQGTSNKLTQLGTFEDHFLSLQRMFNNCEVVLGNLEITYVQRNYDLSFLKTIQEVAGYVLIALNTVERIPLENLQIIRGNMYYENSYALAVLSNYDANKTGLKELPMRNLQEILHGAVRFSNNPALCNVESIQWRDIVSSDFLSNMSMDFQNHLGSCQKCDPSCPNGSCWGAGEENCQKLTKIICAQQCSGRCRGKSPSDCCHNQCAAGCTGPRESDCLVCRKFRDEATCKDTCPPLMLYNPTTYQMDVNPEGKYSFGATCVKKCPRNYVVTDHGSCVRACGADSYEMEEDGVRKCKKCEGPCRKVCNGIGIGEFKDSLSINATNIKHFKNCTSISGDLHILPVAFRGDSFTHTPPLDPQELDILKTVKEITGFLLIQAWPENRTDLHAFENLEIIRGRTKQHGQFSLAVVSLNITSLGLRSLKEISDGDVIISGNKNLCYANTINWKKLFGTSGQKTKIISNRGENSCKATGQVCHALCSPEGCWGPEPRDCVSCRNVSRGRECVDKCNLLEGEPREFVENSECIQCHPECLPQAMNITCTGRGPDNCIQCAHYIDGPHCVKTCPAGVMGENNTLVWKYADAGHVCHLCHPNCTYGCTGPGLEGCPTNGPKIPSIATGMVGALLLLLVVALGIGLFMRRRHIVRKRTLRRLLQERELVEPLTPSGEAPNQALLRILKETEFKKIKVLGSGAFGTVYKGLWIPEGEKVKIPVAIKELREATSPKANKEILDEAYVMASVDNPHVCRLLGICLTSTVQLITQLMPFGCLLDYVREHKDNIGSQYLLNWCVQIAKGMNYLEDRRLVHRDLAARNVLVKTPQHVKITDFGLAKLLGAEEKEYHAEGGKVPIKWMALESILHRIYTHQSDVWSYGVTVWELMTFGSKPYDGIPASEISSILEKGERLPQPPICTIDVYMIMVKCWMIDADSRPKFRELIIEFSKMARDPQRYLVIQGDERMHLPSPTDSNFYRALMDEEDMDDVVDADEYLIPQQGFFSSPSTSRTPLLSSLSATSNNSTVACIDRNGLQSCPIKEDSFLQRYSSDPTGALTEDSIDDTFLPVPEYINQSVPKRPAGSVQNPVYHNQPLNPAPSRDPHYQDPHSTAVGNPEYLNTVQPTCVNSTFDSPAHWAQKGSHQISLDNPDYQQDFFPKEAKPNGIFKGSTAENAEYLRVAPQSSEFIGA

What does the source list for `NS(=O)(=O)c1cccc2c1C(=O)C=C(Nc1ccccc1N1CCNCC1)C2=O`?
Activity (MDA-MB-231): Active; inhibition [1]: inactive; inhibition [2]: Active; Activity (Mus musculus): Non-Toxic; Tmax [3]: 0.5 h; AUC(0-t) at 24 h [4]: 189 ng·h/mL; Activity [5]: inactive; MRT inf [6]: 2.25 h; Ki [7]: 440 nM
